Assay results taken from ChEMBL document CHEMBL3286151, “Biological activities of novel pyrazolyl hydroxamic acid derivatives against human lung cancer cell line A549” (Eur J Med Chem, 2014).
Calls of active or inactive are those of the source. The calls are words filed in the database; no cut-off is given here.

Legend:
A549 [1] = test: Induction of apoptosis in human A549 cells assessed as appearance of apoptotic bodies at 10 uM after 48 hrs by Hoechst 33258 staining-based fluorescence microscopic analysis; type: functional, cell-based
Method in brief: (§1)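 A549 cells seeded 24 h, then treated at 10 µM for 48 h in 1% serum RPMI-1640 against a 0.1% DMSO control. Fixed in 4% paraformaldehyde for 10 min at room temperature and stained with Hoechst 33258 (2 µg/mL) for 20 min. Nuclear morphology was scored by fluorescence microscopy at 200×.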

A549 [2] = test: Induction of apoptosis in human A549 cells assessed as chromatin condensation at 10 uM after 48 hrs by Hoechst 33258 staining-based fluorescence microscopic analysis; type: functional, cell-based; method in brief: as §1
A549 [3] = test: Cytotoxicity against human A549 cells assessed as growth inhibition at 1 to 10 uM by sulforhodamine B assay; type: functional, cell-based; settings: TDE = time-dependent effect
Method in brief: (§2)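 A549 cells seeded 24 h in RPMI-1640 with 10% bovine calf serum, then exposed in 1% serum medium to 1, 5 and 10 µM for 24 h and 48 h. 0.1% DMSO served as control and 5-FU as positive control. Viability by SRB staining, absorbance 540 nm, calculated relative to DMSO control. Mean ± SEM, n = 3, Student's t-test.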

A549 [4] = test: Induction of autophagy in human A549 cells assessed as accumulation of acidic vesicles at 10 uM after 48 hrs by acridine orange staining-based fluorescence microscopic analysis; type: functional, cell-based
Method in brief: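 Acidic vesicles in A549 cells after 10 µM exposure for 48 h. Cells stained with acridine orange (100 µg/mL) for 1 min at room temperature, then imaged by fluorescence microscopy at 200×.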

A549 [5] = test: Induction of apoptosis in human A549 cells assessed as nuclear fragmentation at 10 uM after 48 hrs by Hoechst 33258 staining-based fluorescence microscopic analysis; type: functional, cell-based; method in brief: as §1
A549 [6] = test: Induction of necrosis in human A549 cells at 10 uM after 48 hrs by LDH assay; type: functional, cell-based
Method in brief: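 Necrosis read-out: A549 cells exposed to 10 µM or 0.1% DMSO control for 48 h. Culture medium was collected and LDH activity measured with a commercial kit. Mean ± SEM, n = 3, Student's t-test.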

A549 [7] = test: Cytotoxicity against human A549 cells assessed as growth inhibition after 24 to 48 hrs by sulforhodamine B assay; type: functional, cell-based; method in brief: as §2
A549 [8] = test: Induction of autophagosome formation in human A549 cells assessed as LC3-2 to LC3-1 ratio at 5 to 10 uM after 24 hrs by Western blotting analysis; type: functional, cell-based
A549 [9] = test: Cytotoxicity against human A549 cells assessed as growth inhibition at 1 to 10 uM after 48 hrs by sulforhodamine B assay relative to control; type: functional; method in brief: as §2
A549 [10] = test: Induction of autophagosome formation in human A549 cells assessed as increase in LC3-2 protein level at 5 to 10 uM after 24 hrs by Western blotting analysis; type: functional, cell-based
A549 [11] = test: Induction of autophagic flux in human A549 cells assessed as decrease in p62 protein level at 5 to 10 uM after 24 hrs by Western blotting analysis; type: functional, cell-based
A549 [12] = test: Cell cycle arrest in human A549 cells assessed as accumulation at G2/G1 phase at 10 uM after 48 hrs by propidium iodide staining-based flow cytometric analysis (reference value: 1.91%); type: functional
A549 [13] = test: Cell cycle arrest in human A549 cells assessed as accumulation at G1 phase at 10 uM after 48 hrs by propidium iodide staining-based flow cytometric analysis (reference value: 54.5%); type: functional
A549 [14] = test: Cell cycle arrest in human A549 cells assessed as accumulation at G2 phase at 10 uM after 48 hrs by propidium iodide staining-based flow cytometric analysis (reference value: 10.32%); type: functional
A549 [15] = test: Induction of autophagosome formation in human A549 cells assessed as conversion of LC3-1 to LC3-2 at 5 to 10 uM after 24 hrs by Western blotting analysis; type: functional, cell-based
A549 [16] = test: Cell cycle arrest in human A549 cells assessed as accumulation at S phase at 10 uM after 48 hrs by propidium iodide staining-based flow cytometric analysis (reference value: 35.18%); type: functional

Structure (SMILES)	Activity (A549 [1])	Activity (A549 [2])	growth inhibition (GI) (A549 [3])	Activity (A549 [4])	Activity (A549 [5])	Activity (A549 [6])	IC50 (A549 [7])	growth inhibition (GI) (A549 [7])	Activity (A549 [8])	growth inhibition (GI) (A549 [9])	Activity (A549 [10])	Activity (A549 [11])	Activity (A549 [12])	Activity (A549 [13])	Activity (A549 [14])	Activity (A549 [15])	Activity (A549 [16])
COc1ccc(-c2cc(C(=O)NO)n(Cc3ccc(Cl)nc3)n2)cc1	inactive	inactive	tde	Active	inactive	Active	8.56 µM	Dose-dependent effect	–	–	–	–	–	–	–	–	–
O=C(NO)c1cc(-c2ccc(Cl)cc2)nn1Cc1ccccc1	inactive	inactive	tde	Active	inactive	inactive	4.44 µM	Dose-dependent effect	–	–	–	–	–	–	–	–	–
CC(C)(C)c1ccc(Cn2nc(-c3ccccc3)cc2C(=O)NO)cc1	inactive	inactive	tde	Active	inactive	inactive	1.72 µM	Dose-dependent effect	Active	<=70%	Active	Active	1.8%	72.8%	2.32%	Active	24.87%
O=C(NO)c1cc(-c2ccc(Cl)cc2)nn1Cc1ccc(Cl)nc1	inactive	inactive	tde	Active	inactive	inactive	4.21 µM	Dose-dependent effect	Active	<=70%	Active	Active	1.84%	71.91%	0%	Active	28.09%
O=C(NO)c1cc(-c2ccccc2)nn1Cc1ccc(Cl)nc1	inactive	inactive	tde	Active	inactive	inactive	8.5 µM	Dose-dependent effect	–	–	–	–	–	–	–	–	–
O=c1[nH]cc(F)c(=O)[nH]1 [FLUOROURACIL]	–	–	–	–	–	–	1.65 µM	–	–	–	–	–	–	–	–	–	–
O=C(NO)c1cc(-c2ccccc2)nn1Cc1ccc([N+](=O)[O-])cc1	inactive	inactive	tde	Active	inactive	inactive	6 µM	Dose-dependent effect	–	–	–	–	–	–	–	–	–
O=C(NO)c1cc(-c2ccccc2)nn1Cc1ccccc1	inactive	inactive	tde	Active	inactive	inactive	5.6 µM	Dose-dependent effect	–	–	–	–	–	–	–	–	–
COc1ccc(-c2cc(C(=O)NO)n(Cc3ccccc3)n2)cc1	inactive	inactive	tde	Active	inactive	inactive	6.77 µM	Dose-dependent effect	–	–	–	–	–	–	–	–	–
COc1ccc(-c2cc(C(=O)NO)n(Cc3ccc([N+](=O)[O-])cc3)n2)cc1	inactive	inactive	tde	Active	inactive	inactive	7.11 µM	Dose-dependent effect	–	–	–	–	–	–	–	–	–
O=C(NO)c1cc(-c2ccc(Cl)cc2)nn1Cc1ccc([N+](=O)[O-])cc1	inactive	inactive	tde	Active	inactive	inactive	7.78 µM	Dose-dependent effect	–	–	–	–	–	–	–	–	–
COc1ccc(-c2cc(C(=O)NO)n(Cc3ccc(C(C)(C)C)cc3)n2)cc1	inactive	inactive	tde	Active	inactive	Active	2.56 µM	Dose-dependent effect	–	<=70%	–	–	–	–	–	–	–
CC(C)(C)c1ccc(Cn2nc(-c3ccc(Cl)cc3)cc2C(=O)NO)cc1	inactive	inactive	tde	Active	inactive	inactive	1.82 µM	Dose-dependent effect	Active	<=70%	Active	Active	1.96%	78.73%	0%	Active	21.27%
